Reference: PubChem BioAssay AID504846 (Johns Hopkins Ion Channel Center, 2011)
Active and inactive are the calls of the source.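 Rule for the calls: active = blocks the KCNK9 potassium channel at some tested concentration and gives a dose response curve; inactive = the rest.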

Molecular target: Potassium channel subfamily K member 9 (Homo sapiens) (UniProt Q9NPC2)
Test: KCNK9 potassium channel inhibitors, SAR follow-up, HEK293 cells, thallium flux (AID 504846)
Conditions: HEK293-KCNK9, FluxOR thallium flux fluorescence; series mostly up to 30 µM
How it was run: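 Doses: Concentration-response series | System: KCNK9-expressing stable HEK293 cell line | Repeats: Replicate concentration-response series per compound | Signal: Kinetic thallium-dye fluorescence | Reagent: K2SO4 and Tl2SO4 flux stimulus (stock 25 mM, 7 mM) | Incubation: 20 min room-temperature compound pre-incubation, then 110 s post-stimulus reading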

Potassium channel subfamily K member 9 (Homo sapiens), sequence (Q9NPC2 whole entry, looked up): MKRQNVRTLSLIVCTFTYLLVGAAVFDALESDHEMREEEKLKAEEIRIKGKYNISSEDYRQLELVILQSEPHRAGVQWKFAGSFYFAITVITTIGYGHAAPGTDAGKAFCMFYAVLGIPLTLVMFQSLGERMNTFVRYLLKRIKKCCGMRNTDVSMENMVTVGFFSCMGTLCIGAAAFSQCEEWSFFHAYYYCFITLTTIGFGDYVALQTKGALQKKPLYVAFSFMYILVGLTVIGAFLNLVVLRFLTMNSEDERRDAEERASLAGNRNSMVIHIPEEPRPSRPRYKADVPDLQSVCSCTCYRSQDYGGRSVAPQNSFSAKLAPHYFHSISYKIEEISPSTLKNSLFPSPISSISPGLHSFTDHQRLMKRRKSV

outcome, inactive:
Cc1cccc(C(=O)Nc2ccccc2C(=O)Nc2ccccc2)c1
Cc1cccc(C(=O)Nc2cccc(C(=O)Nc3ccccc3)c2)c1
Cc1cccc(NC(=O)c2ccccc2NC(=O)c2ccccc2)c1
Cc1cccc(NC(=O)c2cccc(NC(=O)c3ccccc3)c2)c1
Cc1cccc(C(=O)Nc2ccc(C(=O)Nc3ccccc3)cc2)c1
